Screening results deposited in PubChem BioAssay by Broad Institute.
Shown are actives, neighbours in structure and some others; about 5.9% of the full set was active somewhere.
IDH1 R132H inh = blocks human IDH1 R132H reductase activity. O75874. AID 624101. inhibition, % at 10 µM. diaphorase/resazurin fluorescence, 60 min. 70,000 compounds, 0.18% hits; in the data active = inhibition above about 34%; inconclusive = no clear call, values can overlap the other calls; inactive = below about 11%;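 also: 0% = DMSO and 100% = no enzyme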
Target sequence (O75874 whole entry R132H): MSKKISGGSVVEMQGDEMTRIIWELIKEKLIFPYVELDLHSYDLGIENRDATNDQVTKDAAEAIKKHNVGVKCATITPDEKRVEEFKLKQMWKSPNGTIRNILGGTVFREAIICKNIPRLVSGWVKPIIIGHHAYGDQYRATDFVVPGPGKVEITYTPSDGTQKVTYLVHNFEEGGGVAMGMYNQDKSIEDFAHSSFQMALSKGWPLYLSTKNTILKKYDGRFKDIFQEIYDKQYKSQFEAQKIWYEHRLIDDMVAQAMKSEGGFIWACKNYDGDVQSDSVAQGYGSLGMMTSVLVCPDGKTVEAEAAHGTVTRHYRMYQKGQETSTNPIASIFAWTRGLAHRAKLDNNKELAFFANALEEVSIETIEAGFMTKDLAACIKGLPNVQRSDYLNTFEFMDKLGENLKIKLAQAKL
Pf Dd2 inh = P. falciparum Dd2 growth inhibition; 94,000 compounds, 2.3% hits; SYBR Green, 72 h; active compounds read low; activity change, % at 10 µM; in the data active = activity change below about -80%; inconclusive = no clear call, values can overlap the other calls
KDM4C inh = blocks human GASC-1 (KDM4C) demethylase activity; Q9H3R0; GST-KDM4C 2-372, H3K9me3 peptide, LANCE TR-FRET; inhibition, % at 12.5 µM; 96,000 compounds, 0.15% hits; AID 720574;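 active = mean replicate inhibition above about 25%, with at least 55% of replicates also reaching it, limit read from the data, passing the limit was not always enough; inconclusive = only one of those two conditions met; inactive = neither condition met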
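material = GST-tagged GASC-1 (JMJD2C) catalytic fragment, aa 2-372 | amount = enzyme final amount 10 nM | medium = HEPES buffer, pH 7.5, plus ascorbate | also added = H3K9me3 peptide substrate, Fe(II), 2-oxoglutarate | dosing = single dose | times = 30 min demethylation and 1 h detection at room temperature | detection = LANCE TR-FRET | read-out basis = Fall in 671/618 emission ratio as inhibition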
T cruzi growth-1 = blocks T. cruzi growth in NIH3T3 culture; 77,000 compounds, 5.9% hits; T. cruzi beta-gal in NIH3T3, GalScreen luminescence, 90 h; inhibition, % at 8.34 µM; AID 624255;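 active = mean inhibition above about 93%, with at least 55% of replicates each passing it, limit read from the data, passing the limit was not always enough; inconclusive = only one of those two conditions holds; inactive = neither condition holds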
T cruzi growth-2 = inhibitors of T. cruzi proliferation; 5,600 compounds, 72% hits; inhibition, % at 8.35 µM; shares compounds with T cruzi growth-1; T. cruzi beta-gal in NIH3T3, GalScreen luminescence, 90 h;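 active = mean replicate inhibition above about 95% and at least 55% of replicates individually reaching it, limit read from the data; inconclusive = only one of the two criteria is met; inactive = neither criterion is met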
T cruzi growth-3 = blocks T. cruzi growth in NIH3T3 host cells. T. cruzi beta-gal in NIH3T3, GalScreen luminescence, 90 h. shares compounds with T cruzi growth-1. inhibition, % at 2.09 µM. 5,600 compounds, 21% hits;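 active = mean inhibition above about 95%, with at least 55% of replicates also reaching it, limit read from the data; inconclusive = meets just one of the two conditions; inactive = meets neither condition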;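 also: plate controls were neutral control median for no effect and positive control median for full effect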
NIH3T3 tox = kills mouse NIH/3T3 fibroblasts. shares compounds with T cruzi growth-1. NIH/3T3 viability, CellTiter-Glo ATP luminescence, 90 h. cytotoxicity (signal decrease), % at 8.35 µM. 5,600 compounds, 14% hits;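 active = mean signal decrease across replicates above about 35% based on untreated-well scatter, with enough replicates individually passing, limit read from the data; inconclusive = no rule stated though some were filed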;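 also: 0% = median of neutral control wells and 100% = median of positive control wells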
NIH3T3 tox 2 = cytotoxicity in mouse NIH/3T3 fibroblasts. NIH/3T3 viability, CellTiter-Glo ATP luminescence, 90 h. inhibition, % at 24.9 µM. shares compounds with T cruzi growth-1. 5,600 compounds, 56% hits;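 active = mean loss of cell viability signal at or above a set limit, and enough replicates individually reaching it; inconclusive = meets only the mean limit or only the replicate share; inactive = meets neither condition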;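 also: 0% = median of neutral control wells and 100% = median of positive control wells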
* hit, by the source's call; ? = inconclusive; . = no result shown; ! = not confirmed by another sample.

SMILES	IDH1 R132H inh	Pf Dd2 inh	KDM4C inh	T cruzi growth-1	T cruzi growth-2	T cruzi growth-3	NIH3T3 tox	NIH3T3 tox 2
CO[C@H]1CC[C@H]2CCOc3c(C#N)cccc3C(=O)N(C)C[C@@H](c3ccccc3)CC(=O)N(C)C[C@H]1O2	0	12	2	-36	.	.	.	.
Cc1noc(C)c1NC(=O)Nc1ccc2c(c1)CC(=O)N([C@H](C)CO)C[C@@H](C)[C@H](CN(C)CC1CCCCC1)O2	1	1	-2	24	.	.	.	.
O=C(C[C@H]1CC[C@H]2[C@@H](COC[C@H](O)CN2C(=O)Nc2ccc(Cl)c(Cl)c2)O1)NCc1ccc(Cl)c(Cl)c1	.	-12	0	97*	85	64	41*	105*
C[C@H]1CN([C@@H](C)CO)C(=O)c2cc(/C=C/c3ccccc3)cnc2O[C@@H]1CN(C)S(=O)(=O)c1ccccc1	.	-62	-2	127*	106*	67	5	?
C[C@H](CO)N1C[C@H](C)[C@H](CN(C)Cc2ccc(C(=O)Nc3ccccc3N)cc2)Oc2c(NC(=O)C3CC3)cccc2C1=O	.	-16	0	98*	106*	94	1	43*
COc1ccccc1C#Cc1ccc([C@@H]2[C@@H](C#N)N(C(=O)C3CC3)[C@@H]2CO)cc1	.	-3	-1	80	.	.	.	.
Cc1ccc(S(=O)(=O)N(C)C[C@H]2Oc3ncc(C#CCC(C)C)cc3C(=O)N([C@@H](C)CO)C[C@@H]2C)cc1	0	-47	-1	124*	110*	74	-5	93*
COc1ccc(CN(C)C[C@H]2OCCCC[C@@H](C)Oc3ccc(NC(=O)Nc4ccc(OC)cc4)cc3C(=O)N([C@@H](C)CO)C[C@@H]2C)cc1	-2	-65	.	81	.	.	.	.
C[C@@H]1CN([C@@H](C)CO)C(=O)Cc2cc(NC(=O)Nc3ccc(F)cc3)ccc2O[C@@H]1CN(C)Cc1ccncc1	18	-9	.	76	.	.	.	.
CCCC#Cc1ccc2c(c1)O[C@H](CN(C)S(=O)(=O)c1cccc(OC)c1)[C@@H](C)CN([C@@H](C)CO)S2(=O)=O	0	-74	-1	.	.	.	.	.
O=C(C[C@@H]1CC[C@@H]2[C@H](COC[C@@H](O)CN2Cc2ccccc2)O1)N[C@@H]1CCN(Cc2ccccc2)C1	.	-46	-1	?	?	80	-23	4
Cc1noc(C)c1S(=O)(=O)Nc1cccc2c1O[C@@H](CN(C)Cc1ccccc1)[C@@H](C)CN([C@H](C)CO)C2=O	-2	14	0	9	.	.	.	.
CCCC#Cc1ccc2c(c1)O[C@H](CN(C)S(=O)(=O)c1cccc(F)c1)[C@@H](C)CN([C@H](C)CO)S2(=O)=O	1	-2	0	122*	101*	106*	-3	24*
C[C@H](CO)N1C[C@H](C)[C@@H](CN(C)C)Oc2ccc(NC(=O)CCN3CCOCC3)cc2CC1=O	2	21	0	.	.	.	.	.
CC(C)C(=O)Nc1ccc2c(c1)C(=O)N(C)[C@@H]1CC[C@@H](CC(=O)N[C@@H](C)c3ccccc3)O[C@H]1CO2	.	-9	0	-12	.	.	.	.
COc1cccc(C#Cc2ccc3c(c2)O[C@H](CN(C)S(=O)(=O)c2ccccc2F)[C@H](C)CN([C@@H](C)CO)S3(=O)=O)c1	0	-62	-5	125*	109*	104*	-9	12
COc1cccc(CNC(=O)[C@H]2[C@H](CO)[C@H]3Cn4c(cccc4=O)[C@@H]2N3C(=O)C2CCCCC2)c1	.	.	-1	157*	77	12	-25	-16
COc1ccc(C#Cc2cnc3c(c2)C(=O)N([C@@H](C)CO)C[C@@H](C)[C@H](CN(C)CC2CCCC2)O3)cc1	-1	-80	.	111*	99*	93	118*	104*
CCc1ccccc1OCC(=O)Nc1cc(OC)ccc1OC	0	.	.	.	.	.	.	.
C[C@@H]1CN([C@@H](C)CO)S(=O)(=O)c2ccc(C#CC3CCCC3)cc2O[C@@H]1CN(C)C(=O)c1cccc(F)c1	-1	-40	0	118*	102*	98*	19	106*
COc1cccc(-c2ccc3c(c2)[C@H]2[C@H](CCN2S(=O)(=O)c2ccccc2OC)[C@H](CO)N3)c1	.	-42	1	?	102*	91	-9	-36
C[C@@H]1CCCCO[C@@H](CN(C)CC2CCCCC2)[C@H](C)CN([C@H](C)CO)C(=O)c2cc(NC(=O)Nc3ccc(C(F)(F)F)cc3)ccc2O1	-1	-81*	-2	?	106*	116*	118*	105*
Cc1ccccc1-c1ccc([C@H]2[C@H](CO)N3CCCCN(C(=O)Nc4ccc(F)cc4)C[C@@H]23)cc1	.	-41	-1	109*	96*	88	42*	106*
N#Cc1c(NC(=O)Cn2cnc3sc(-c4ccccc4)cc3c2=O)sc2c1CCC2	0	.	.	.	.	.	.	.
CCCN1[C@H](C(=O)N[C@@H](C)c2ccccc2)[C@@H](CO)[C@@H]2Cn3c(ccc(-c4cccc(F)c4)c3=O)[C@@H]21	.	.	14	108*	97*	63	3	68*
SMILES	IDH1 R132H inh	Pf Dd2 inh	KDM4C inh	T cruzi growth-1	T cruzi growth-2	T cruzi growth-3	NIH3T3 tox	NIH3T3 tox 2
C[C@@H]1CN([C@H](C)CO)S(=O)(=O)c2ccc(C3=CCCC3)cc2O[C@@H]1CN(C)Cc1ccncc1	.	-19	4	74	.	.	.	.
COc1cccc(S(=O)(=O)N(C)C[C@@H]2OCc3cnnn3CCCC(=O)N([C@H](C)CO)C[C@H]2C)c1	.	-4	.	-7	.	.	.	.
Cc1cccc(-c2ccc([C@@H]3[C@H]4CN(C(=O)NC(C)C)CCCCN4[C@H]3CO)cc2)c1	.	17	-1	91	.	.	.	.
C[C@@H]1CN([C@@H](C)CO)C(=O)c2cc(NS(=O)(=O)c3ccc(F)cc3)ccc2O[C@@H](C)CCCCO[C@H]1CN(C)S(=O)(=O)c1ccccc1	2	-53	-1	0	.	.	.	.
CC(C)NC(=O)N1CCCCN2[C@H](CO)[C@@H](c3ccc(C#Cc4ccccc4F)cc3)[C@H]2C1	.	7	-1	112*	100*	85	20	103*
CN1C(=O)c2cc(NC(=O)c3cccs3)ccc2OC[C@@H]2O[C@H](CC(=O)NCC3CC3)CC[C@@H]21	.	-3	-1	-26	.	.	.	.
C[C@@H]1CN([C@H](C)CO)C(=O)c2cc(C#Cc3ccccc3F)cnc2O[C@H]1CN(C)S(=O)(=O)c1ccccc1	0	-38	-1	126*	109*	87	?	35*
